We go through one compound from ChEMBL document CHEMBL4118027, “Preussilides A-F, Bicyclic Polyketides from the Endophytic Fungus Preussia similis with Antiproliferative Activity” (J Nat Prod, 2017).

The term IC50 denotes the concentration that inhibits the measured activity by half. As usually defined, the MIC is the smallest concentration in the dilution series that meets the test's criterion for growth inhibition. A high value points to weaker potency.

Values after ≈ are worked out from the molar mass of the structure shown. Active and inactive are the calls of the source.

The test system of test [1] is Sclerotinia sclerotiorum. Kind of test: Antifungal activity against Sclerotinia sclerotiorum DSM 1946 at 100 ug/disk after 5 days by disk diffusion assay. As to conditions: DSM 1946, 120 h, read-out: IZ. Type of test: functional. In short, it runs like this:
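Disk diffusion on YMG medium seeded with a mycelial suspension of the non-sporulating test fungus. Paper disks carried […] compound. Nystatin at 20 μg/disk was the positive control. Inhibition zone diameter (mm) was read after 5 days.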
(In general: A growth-free zone around the sample is the usual read-out of agar diffusion tests.)

For test [2], the system named is Mucor hiemalis. Kind of test: Antifungal activity against Mucor hiemalis DSM 2656 by serial dilution method. Type of test: functional, organism-based.
Test [3] concerns U2OS. Kind of test: Cytotoxicity against human U2OS cells assessed as reduction in cell viability after 5 days by MTT assay. The class given is functional, cell-based. As to conditions: 120 h. In short, it runs like this: (§1)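 MTT viability assay run over 5 days on a panel of eight lines (L929, KB3.1, A431, A549, SKOV-3, PC-3, MCF-7, U2OS). IC50 values were derived.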
The test system of test [4] is Staphylococcus aureus. Kind of test: Antibacterial activity against Staphylococcus aureus DSM 346 by serial dilution method. The class given is functional, organism-based.
Test [5] has as its system Lepidium sativum. Kind of test: Phytotoxicity against Lepidium sativum assessed as inhibition of seedling germination at 100 ug/disk. The class given is functional, organism-based.
Test [6] has as its system U2OS. Kind of test: Cell cycle arrest in human U2OS cells assessed as accumulation at S phase at 10 ug/ml after 18 hrs by propidium iodide staining based flow cytometry (reference value: 19%). The class given is functional. Summed up:
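U2OS were seeded at 7 × 10^5/well in six-well plates and exposed to 5 or 10 μg/mL for 18 h after spreading, with untreated and DMSO mock controls. Cells were trypsinized, fixed in 2% PFA/PBS, then in ice-cold methanol 30 min. Staining: anti-tubulin/anti-lamin antibodies plus RNase A and propidium iodide. Flow cytometry assigned G1, S, G2-M and sub-G1 by DNA content.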

Test [7] deals with L929. Kind of test: Cytotoxicity against mouse L929 cells assessed as reduction in cell viability after 5 days by MTT assay. The class given is functional, cell-based. The following applies: L929, 120 h. In short, it runs like this:
as §1
A general note: Tetrazolium dyes change colour on reduction, which living cells bring about.

The subject of test [8] is Rhodotorula glutinis. Kind of test: Antifungal activity against Rhodotorula glutinis DSM 10134 by serial dilution method. Type of test: functional, organism-based.
Test [9] deals with A-431. Kind of test: Cytotoxicity against human A431 cells assessed as reduction in cell viability after 5 days by MTT assay. The class given is functional, cell-based. The following applies: A-431, 120 h. Summed up: as §1
Test [10] relates to Setaria italica. Kind of test: Phytotoxicity against Setaria italica assessed as inhibition of seedling germination at 100 ug/disk. The class given is functional, organism-based.
Test [11] relates to Mucor plumbeus. Kind of test: Antifungal activity against Mucor plumbeus MUCL 49355 by serial dilution method. The class given is functional.
For test [12], the system named is Micrococcus luteus. Kind of test: Antibacterial activity against Micrococcus luteus DSM 1790 by serial dilution method. Type of test: functional, organism-based.
Test [13] concerns U2OS. Kind of test: Induction of apoptosis in human U2OS cells assessed as caspase-3/7 cleavage at 10 ug/ml after 18 hrs by caspase-3/7 green reagent based flow cytometry (reference value: 8.04%). On the technique in general: A flow cytometer gives signals particle by particle.

With `CC(=O)CC1=C(C)C=C2C[C@@H](C)C(=O)[C@@H](C)[C@@H]2[C@H]1/C=C(C)/C=C(C)/C=C/C(=O)O`, the zone of inhibition at 100 µg/disc in test [1] is 29 mm. Also, the outcome in test [2], in test [4], in test [5], in [8], in test [10] and in test [12] was inactive. Also, the results for the IC50 in [3], in [7] and in [9] were 6.8 µM, 9.1 µM and 10.1 µM, respectively. Besides, the figures for the Activity in test [6] and in test [13] were 9.62% and 5.72%, respectively. This compound registered an MIC in test [11] of 37.5 µg/mL (≈ 94.6 µM).
